What was measured:
Homo sapiens = species on record: Homo sapiens; experiment: Selectivity ratio of Ki for human dopamine D2 receptor to Ki for human dopamine D3 receptor
Procedure, shortened: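 Ki values from [3H]N-methylspiperone (0.4 nM) competition in membranes from HEK293 cells stably expressing human D2R or D3R, 10 μg protein per tube. Incubated 1 h at room temperature in triplicate, with 10 μM butaclamol defining nonspecific binding. […] Ratio is D2R Ki divided by D3R Ki.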

D(3) dopamine receptor = D(3) dopamine receptor (Homo sapiens, UniProt P35462); experiment: Displacement of [3H]-N-methylspiperone from human dopamine D3 receptor expressed in HEK293 cell membranes after 1 hr by liquid scintillation counting analysis
D(4) dopamine receptor = target: T1, D(4) dopamine receptor (Homo sapiens, UniProt P21917); experiment: Displacement of [3H]-N-methylspiperone from human dopamine D4 receptor expressed in HEK293 cell membranes after 1 hr by liquid scintillation counting analysis
T1 sequence (P21917 whole entry): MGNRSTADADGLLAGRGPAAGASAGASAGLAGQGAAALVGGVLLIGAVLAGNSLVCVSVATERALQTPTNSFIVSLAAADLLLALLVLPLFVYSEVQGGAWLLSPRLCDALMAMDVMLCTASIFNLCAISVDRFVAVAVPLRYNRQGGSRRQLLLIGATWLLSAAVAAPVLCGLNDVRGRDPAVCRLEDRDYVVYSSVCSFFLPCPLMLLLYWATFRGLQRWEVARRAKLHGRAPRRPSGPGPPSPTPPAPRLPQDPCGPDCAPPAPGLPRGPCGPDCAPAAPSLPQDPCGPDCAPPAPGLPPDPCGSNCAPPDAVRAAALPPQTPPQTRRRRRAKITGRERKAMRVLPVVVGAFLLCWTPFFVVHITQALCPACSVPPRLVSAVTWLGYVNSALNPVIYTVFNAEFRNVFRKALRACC

D(2) dopamine receptor = D(2) dopamine receptor (Homo sapiens, UniProt P14416); experiment: Displacement of [3H]-N-methylspiperone from human dopamine D2 receptor expressed in HEK293 cell membranes after 1 hr by liquid scintillation counting analysis
[1] = Metabolic stability in mouse liver microsomes assessed as compound remaining at 1 uM after 30 mins by LC/MS/MS analysis in presence of NADPH regenerating system; type: ADME; conditions: read-out: Stability
Procedure, shortened: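 Mouse liver microsomes at 0.2 mg/mL with compound at 1 μM final, in 100 mM potassium phosphate pH 7.4. Reaction started by adding microsomes, triplicate. Sampled at 0, 30 and 60 min and quenched with ice-cold acetonitrile plus internal standard. Percent parent remaining measured by LC/MS/MS. Controls lacking NADPH were run; testosterone served as positive control.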

[2] = Metabolic stability in mouse liver microsomes assessed as compound remaining at 1 uM after 60 mins by LC/MS/MS analysis in presence of NADPH regenerating system; type: ADME; conditions: read-out: Stability

D(2) dopamine receptor, sequence (P14416 whole entry): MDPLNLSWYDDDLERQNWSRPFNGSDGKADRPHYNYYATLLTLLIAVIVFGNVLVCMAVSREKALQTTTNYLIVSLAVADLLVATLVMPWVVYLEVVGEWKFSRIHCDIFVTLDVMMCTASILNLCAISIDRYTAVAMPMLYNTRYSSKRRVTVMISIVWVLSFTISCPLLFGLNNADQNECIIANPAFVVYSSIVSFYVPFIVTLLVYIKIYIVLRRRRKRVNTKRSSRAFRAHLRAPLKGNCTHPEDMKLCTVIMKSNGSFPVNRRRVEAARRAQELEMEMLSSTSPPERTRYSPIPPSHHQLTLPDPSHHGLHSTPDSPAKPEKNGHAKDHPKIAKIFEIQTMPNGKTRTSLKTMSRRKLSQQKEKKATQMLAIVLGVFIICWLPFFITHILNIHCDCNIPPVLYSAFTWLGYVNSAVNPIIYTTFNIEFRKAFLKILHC
D(3) dopamine receptor, sequence (P35462 whole entry): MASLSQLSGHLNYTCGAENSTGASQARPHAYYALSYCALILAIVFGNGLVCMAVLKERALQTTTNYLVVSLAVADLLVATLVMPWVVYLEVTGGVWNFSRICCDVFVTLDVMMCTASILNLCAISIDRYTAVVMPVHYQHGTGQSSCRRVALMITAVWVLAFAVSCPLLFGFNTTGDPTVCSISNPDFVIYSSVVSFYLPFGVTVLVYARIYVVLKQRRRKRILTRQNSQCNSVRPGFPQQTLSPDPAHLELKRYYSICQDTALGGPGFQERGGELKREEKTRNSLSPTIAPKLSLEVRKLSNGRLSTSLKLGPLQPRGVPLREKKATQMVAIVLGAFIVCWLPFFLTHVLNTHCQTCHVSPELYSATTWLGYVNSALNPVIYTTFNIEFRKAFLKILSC

Compound	Ratio Ki (Homo sapiens)	Ki (D(3) dopamine receptor) [nM]	Ki (D(4) dopamine receptor) [nM]	Ki (D(2) dopamine receptor) [nM]	remaining at 0.5 h, 1 µM [1] [%]	remaining at 1 h, 1 µM [2] [%]
COc1ccccc1N1CCN(CCCCc2cn(-c3ccc4c(c3)Cc3ccccc3-4)nn2)CC1	36	1.59	329	57.2	–	–
COc1ccccc1N1CCN(CC(O)CCn2cc(-c3ccc(-c4ccccc4)cc3)nn2)CC1 (racemic)	27	30.5	> 2000	819	–	–
Clc1cccc(N2CCN(CCCCn3cc(-c4ccc5c(c4)Cc4ccccc4-5)nn3)CC2)c1Cl	63	14	> 20000	885	–	–
Clc1cccc(N2CCN(CCCCc3cn(-c4ccc5[nH]ccc5c4)nn3)CC2)c1Cl	47	1	510	46.6	–	–
COc1ccccc1N1CCN(CCCCc2cn(-c3ccc4[nH]ccc4c3)nn2)CC1	17	3.1	353	51.8	–	–
COc1ccccc1-c1cn(CCC(O)CN2CCN(c3ccccc3OC)CC2)nn1 (racemic)	2.1	493	> 3000	1020	–	–
Clc1cccc(N2CCN(CCCCn3cc(-c4ccc5ncccc5c4)nn3)CC2)c1Cl	40	1.35	> 1000	53.9	–	–
COc1ccccc1N1CCN(CCCCn2cc(-c3ccc4ccccc4c3)nn2)CC1	2.1	11.1	232	23.3	–	–
COc1ccccc1N1CCN(CCCCn2cc(-c3ccc4c(c3)Cc3ccccc3-4)nn2)CC1	9	5.55	588	50.1	–	–
COc1ccccc1N1CCN(CC(O)CCn2cc(-c3ccc4[nH]ccc4c3)nn2)CC1 (racemic)	23	33.6	–	789	44	27
Clc1cccc(N2CCN(CCCCc3cn(-c4ccc5ccccc5c4)nn3)CC2)c1Cl	21	3.8	> 2000	80.8	–	–
Clc1cccc(N2CCN(CCCCc3cn(-c4ccc5c(c4)Cc4ccccc4-5)nn3)CC2)c1Cl	84	5.05	4450	424	–	–
COc1ccccc1N1CCN(CCCCc2cn(-c3ccc4ccccc4c3)nn2)CC1	11	2.93	299	31.5	–	–
Clc1cccc(N2CCN(CCCCn3cc(-c4ccc(-c5ccccc5)cc4)nn3)CC2)c1Cl	311	8.32	> 10000	2590	–	–
COc1ccccc1N1CCN(CCCCc2cn(-c3cccc4ncccc34)nn2)CC1	6.4	13.1	> 1000	83.4	–	–
COc1ccccc1N1CCN(CC(O)CCn2cc(-c3ccc4c(c3)Cc3ccccc3-4)nn2)CC1 (racemic)	33	18.5	> 1000	607	–	–

Compound	Ratio Ki (Homo sapiens)	Ki (D(3) dopamine receptor) [nM]	Ki (D(4) dopamine receptor) [nM]	Ki (D(2) dopamine receptor) [nM]	remaining at 0.5 h, 1 µM [1] [%]	remaining at 1 h, 1 µM [2] [%]
COc1ccccc1N1CCN(CC(O)CCn2cc(-c3ccccc3)nn2)CC1 (racemic)	7	173	> 3000	1210	–	–
OC(CCn1cc(-c2ccc(-c3ccccc3)cc2)nn1)CN1CCN(c2cccc(Cl)c2Cl)CC1 (racemic)	270	55.8	> 7000	15100	–	–
COc1ccccc1N1CCN(CC(O)CCn2cc(-c3ccc4ncccc4c3)nn2)CC1 (racemic)	6.2	68.2	> 3000	424	–	–
OC(CCn1cc(-c2cnc3ccccc3c2)nn1)CN1CCN(c2cccc(Cl)c2Cl)CC1 (racemic)	14	18	–	244	–	26
O=C(NCCC(O)CN1CCN(c2cccc(Cl)c2Cl)CC1)c1cnc2ccccc2c1 (stereo unspecified)	110	2.91	–	321	–	4
COc1ccccc1N1CCN(CCCCn2cc(-c3ccccc3)nn2)CC1	6	22.9	480	137	–	–
COc1ccccc1N1CCN(CCCCc2cn(-c3ccccc3)nn2)CC1	10	5.42	486	53.6	–	–
COc1ccccc1N1CCN(CC(O)CCn2cc(-c3ccc4ccccc4c3)nn2)CC1 (racemic)	4.6	40.7	> 2000	189	–	–
COc1ccccc1N1CCN(CCCCn2cc(-c3ccc(-c4ccccc4)cc3)nn2)CC1	12	5.88	425	69	–	–
Clc1cccc(N2CCN(CCCCn3cc(-c4ccc5ccccc5c4)nn3)CC2)c1Cl	13	7.7	> 1000	103	–	–
Clc1cccc(N2CCN(CCCCn3cc(-c4ccc5[nH]ccc5c4)nn3)CC2)c1Cl	38	1.47	> 2000	56.1	–	–
COc1ccccc1N1CCN(CCCCn2cc(-c3ccc4[nH]ccc4c3)nn2)CC1	8	5.48	222	43.7	–	–
COc1ccccc1N1CCN(CCCCn2cc(-c3ccc4ncccc4c3)nn2)CC1	6.3	6.73	269	42.5	–	–
OC(CCn1cc(-c2ccc3[nH]ccc3c2)nn1)CN1CCN(c2cccc(Cl)c2Cl)CC1 (racemic)	165	5.85	–	963	45	35
OC(CCn1cc(-c2ccc3ccccc3c2)nn1)CN1CCN(c2cccc(Cl)c2Cl)CC1 (racemic)	745	25.2	> 20000	18800	–	–
